Measured values: ChEMBL document CHEMBL2331124, “Efficient synthesis of anacardic acid analogues and their antibacterial activities” (Bioorg Med Chem Lett, 2013)
Converted amounts (≈) assume the structure as drawn.

Key:
[1] = Cytotoxicity against human HepG2 cells after 24 hrs by resazurin assay; type: cell-based
[2] = Cytotoxicity against HEK293 cells after 24 hrs by resazurin assay; type: cell-based; conditions: human
Staphylococcus aureus [3] = test: Antibacterial activity against Staphylococcus aureus ATCC 25923 assessed as growth inhibition after 24 hrs by CLSI twofold serial broth microdilution method; type: functional; conditions: ATCC 25923, 24 h
How it was run: (§1)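 CLSI-standard twofold serial broth microdilution; MIC read-out in μg/mL, with vancomycin tested alongside as reference antibiotic.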

Staphylococcus aureus [4] = test: Antibacterial activity against methicillin-resistant Staphylococcus aureus ATCC 43300 assessed as growth inhibition after 24 hrs by CLSI twofold serial broth microdilution method; type: functional; conditions: ATCC 43300, 24 h
How it was run: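 Read-out was the MIC in μg/mL, determined by twofold serial broth microdilution to CLSI standards.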

Staphylococcus aureus [5] = test: Antibacterial activity against glycopeptide-intermediate Staphylococcus aureus NRS 19 assessed as growth inhibition after 24 hrs by CLSI twofold serial broth microdilution method; type: functional; conditions: NRS 19, 24 h; how it was run: as §1

Row | SMILES | CC50 at 24 h [1] [µM] | CC50 at 24 h [2] [µM] | MIC (Staphylococcus aureus [3]) [µg/mL] | MIC (Staphylococcus aureus [4]) [µg/mL] | MIC (Staphylococcus aureus [5]) [µg/mL]
1 | Oc1cc(CCc2ccc3ccccc3c2)cc(O)c1O | > 100 | > 100 | – | – | –
2 | Oc1cc(CCc2ccccc2)cc(O)c1O | 102 | 106 | – | – | –
3 | O=C(O)c1c(O)cccc1/C=C/c1ccccc1 | > 100 | > 100 | – | – | –
4 | COc1cc(C=Cc2ccc3ccccc3c2)c(C(=O)O)c(OC)c1 | > 100 | > 100 | > 128 | > 128 | > 128
5 | COc1cc(Cl)cc(C=Cc2ccc3ccccc3c2)c1C(=O)O | 104 | 93 | > 128 | 64 (≈ 189 µM) | 128 (≈ 378 µM)
6 | O=C(O)c1c(O)cccc1CCc1ccc2ccccc2c1 | > 100 | > 100 | > 128 | > 128 | > 128
7 | COc1cc(O)c(C(=O)O)c(CCc2ccc3ccccc3c2)c1 | 71 | 65 | 64 (≈ 199 µM) | 64 (≈ 199 µM) | 128 (≈ 397 µM)
8 | O=C(O)c1c(O)cc(Cl)cc1CCc1ccc2ccccc2c1 | 35 | 35 | 16 (≈ 49 µM) | 16 (≈ 49 µM) | 128 (≈ 392 µM)
9 | Cc1cc(O)c(C(=O)O)c(CCc2ccc3ccccc3c2)c1 | 38 | 40 | 32 (≈ 104 µM) | 64 (≈ 209 µM) | 128 (≈ 418 µM)
10 | CCN(CC)C(=O)c1c(/C=C/c2ccc3ccccc3c2)cccc1OC | – | 116 | – | – | –
11 | CCN(CC)C(=O)c1c(/C=C\c2ccc3ccccc3c2)cccc1OC | 28 | 38.7 | – | – | –
12 | CCN(CC)C(=O)c1c(CCc2ccc3ccccc3c2)cccc1OC | 35.8 | 85.7 | – | – | –
13 | CCN(CC)C(=O)c1c(O)cccc1CCc1ccc2ccccc2c1 | > 100 | > 100 | – | – | –
14 | CCN(CC)C(=O)c1c(/C=C/c2ccc3ccccc3c2)cc(OC)cc1OC | > 100 | > 100 | – | – | –
15 | CCN(CC)C(=O)c1c(/C=C\c2ccc3ccccc3c2)cc(OC)cc1OC | > 100 | > 100 | – | – | –
16 | CCN(CC)C(=O)c1c(CCc2ccc3ccccc3c2)cc(OC)cc1OC | 59 | > 100 | – | – | –
17 | CCN(CC)C(=O)c1c(O)cc(O)cc1CCc1ccc2ccccc2c1 | 36.4 | 30.6 | – | – | –
18 | O=C(O)c1c(O)cccc1CCc1ccccc1 | > 100 | > 100 | – | – | –
19 | COc1cc(/C=C/c2ccccc2)cc(OC)c1OC | 38.4 | 62.6 | – | – | –
20 | COc1cc(CCc2ccc3ccccc3c2)cc(OC)c1OC | > 100 | > 100 | – | – | –
21 | COc1cc(/C=C/c2ccc3ccccc3c2)cc(OC)c1OC | 16.8 | 23.4 | – | – | –
22 | COc1cc(CCc2ccccc2)cc(OC)c1OC | > 100 | > 100 | – | – | –
23 | COc1cc(/C=C\c2ccccc2)cc(OC)c1OC | 20.2 | 36 | – | – | –
24 | COc1cccc(C=Cc2ccc3ccccc3c2)c1C(=O)O (mixture of isomers) | > 100 | > 100 | > 128 | > 128 | > 128
25 | COc1cc(C)cc(C=Cc2ccc3ccccc3c2)c1C(=O)O (mixture of isomers) | 117 | 119 | > 128 | > 128 | > 128
26 | O=C(O)c1c(O)cccc1C=Cc1ccc2ccccc2c1 (mixture of isomers) | 71 | 97 | 64 | 64 | 64
27 | COc1cc(O)c(C(=O)O)c(C=Cc2ccc3ccccc3c2)c1 (mixture of isomers) | 79 | 65 | > 128 | 128 | 128
28 | O=C(O)c1c(O)cc(Cl)cc1C=Cc1ccc2ccccc2c1 (mixture of isomers) | 25 | 38 | 16 | 16 | 16
29 | Cc1cc(O)c(C(=O)O)c(C=Cc2ccc3ccccc3c2)c1 (mixture of isomers) | 30 | 52 | 16 | 16 | 32
30 | COc1cc(/C=C\c2ccc3ccccc3c2)cc(OC)c1OC [NAPHTHYLCOMBRETASTATIN] | > 100 | > 100 | – | – | –
